# Screening data from PubChem BioAssay.
# NR2E3 ag-1: activates human photoreceptor nuclear receptor NR2E3; AID 2300; hit rate 0.12% among 320,000; inhibition of corepressor binding, % at 4.78 µM; GST-NR2E3/biotin-RetCOR TR-FRET, 1536-well; Q9Y5X4;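 active = percent inhibition above the cutoff of mean plus 3 SD of all tested compounds, set per screening campaign, cut at about 20% in these data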;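 also: 0% = DMSO wells and 100% = biotin wells as full block of FRET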
#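 Test system – NR2E3–RetCOR corepressor complex · Quantity – NR2E3 fusion 1.35 nM · Buffer or medium – Tris pH 7.5 · Incubation – Compound–protein incubation for 5 h at 4 °C · Technique – TR-FRET, Eu(K)-anti-GST donor, streptavidin-D2 acceptor, ex 340, em 617/671 nm · Evaluation – percent inhibition of 671/617 nm emission ratio versus biotin and DMSO controls · Plate – 1536-well format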
# NR2E3 ag-2: agonists of human NR2E3 nuclear receptor. CHO-S Gal4-NCOR/VP16-NR2E3 two-hybrid, luciferase. inhibition of corepressor binding, % at 3.98 µM. hit rate 0.35% among 360,000. Q9Y5X4;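 active = inhibition above the mean of all tested compounds plus 3 SD, cut at about 70% in these data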;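 also: 0% = DMSO with NR2E3 transfected cells and 100% = cells lacking NR2E3 construct; higher means lower luciferase signal from less NR2E3 corepressor binding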
# ADAM10 inh: inhibits human ADAM10; inhibition, % at 7 µM; hit rate 0.62% among 370,000; O14672; recombinant ADAM10, EDANS/DABCYL FRET peptide cleavage, 3 h; AID 720582;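 active = inhibition above a per-campaign cutoff equal to the mean of compounds falling between control-based bounds plus 3 SD, cut at about 20% in these data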;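 also: 0% = DMSO wells while the 100% control is not disclosed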
# Target sequence (O14672 214-748 limits assumed): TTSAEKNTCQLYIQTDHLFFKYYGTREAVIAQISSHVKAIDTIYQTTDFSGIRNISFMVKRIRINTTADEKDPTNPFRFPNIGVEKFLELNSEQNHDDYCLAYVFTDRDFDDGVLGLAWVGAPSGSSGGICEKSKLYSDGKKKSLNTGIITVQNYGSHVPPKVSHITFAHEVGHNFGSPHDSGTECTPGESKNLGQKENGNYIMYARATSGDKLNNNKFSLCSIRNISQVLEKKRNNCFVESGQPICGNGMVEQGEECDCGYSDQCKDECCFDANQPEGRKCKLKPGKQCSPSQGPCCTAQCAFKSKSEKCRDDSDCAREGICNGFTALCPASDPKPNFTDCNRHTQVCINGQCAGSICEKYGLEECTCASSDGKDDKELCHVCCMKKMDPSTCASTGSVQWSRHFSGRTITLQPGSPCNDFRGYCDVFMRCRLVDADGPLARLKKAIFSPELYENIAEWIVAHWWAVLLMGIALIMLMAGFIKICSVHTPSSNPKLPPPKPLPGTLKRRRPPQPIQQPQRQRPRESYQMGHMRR
# KLK7 zymogen act: activates the human kallikrein-7 zymogen; AID 652039; activation, % at 7 µM; purified proKLK7, EDANS-DABCYL substrate fluorescence; 100% is mature enzyme control, 0% vehicle; P49862; hit rate 0.9% among 370,000;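 active = activation above the mean of all tested compounds plus 3 SD, computed per campaign excluding outliers beyond control limits, cut at about 13% in these data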
# JMJD2C inh: blocks human GASC-1 demethylase activity; inhibition, % at 2.35 µM; hit rate 0.069% among 330,000; AID 2099; Q9H3R0; GST-JMJD2C(1-420) H3K9me3 demethylation, DELFIA europium;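 active = more than half of a compound's replicate wells show inhibition beyond 50%, single wells judged on their own value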;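 also: signal counts dimethyl H3K9 product captured on neutravidin plate; 0% = median of DMSO wells and 100% = 0.3 times that DMSO median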
# ADAM17 inh: inhibits human ADAM17. P78536. recombinant ADAM17, EDANS/DABCYL FRET peptide cleavage. inhibition, % at 6.95 µM. hit rate 0.83% among 370,000. AID 720648;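 active = inhibition above the mean of compounds lying between control limits plus 3 SD, set per campaign, cut at about 8.5% in these data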;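 also: 0% = DMSO-only wells as the low control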
# KLK7 act conf: confirmation of human kallikrein-7 zymogen activators. shares compounds with KLK7 zymogen act. purified proKLK7, EDANS-DABCYL substrate fluorescence; scaled: vehicle 0, mature enzyme 100. activation, % at 7 µM. AID 686949. hit rate 68% among 3,200;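 active = activation, as change over the incubation, above the mean of all tested compounds plus 3 SD, cut at about 13% in these data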
# EDANS interfere: counter-screen for kallikrein-7 activators: EDANS-DABCYL optical interference. shares compounds with KLK7 zymogen act. EDANS-DABCYL substrate fluorescence interference, no enzyme, 4 h; solvent 0%, active enzyme control 100%. activation, % at 7 µM. hit rate 80% among 3,200;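 active = activation above the all-compound mean plus 3 SD, ignoring values outside control-based bounds, cut at about 4.8% in these data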;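 also: value is the 4 h activation minus the activation read at time zero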
# * hit, by the source's call; i = inactive; x = no result given. Compounds with a hit are over-represented: about 2.5% of the library has one in this group of screens.
SMILES,NR2E3 ag-1,NR2E3 ag-2,ADAM10 inh,KLK7 zymogen act,JMJD2C inh,ADAM17 inh,KLK7 act conf,EDANS interfere
COc1ccc(C(=O)n2cc(C(=O)c3cc(C)ccc3O)cn2)cc1OC,0,0,-1,21*,-6,-3,55*,49*
Cn1c(C(=O)N2COCC2(C)C)cc2c(=O)n3ccccc3nc21,5,-44,i,48*,-4,i,74*,70*
O=C1[C@H]2C(c3ccccc3)=NN(c3ccccc3)[C@H]2C(=O)N1c1ccccc1,2,10,-249,22*,12,-58,-364,-297
COc1cccc(S(=O)(=O)N(C)C[C@@H]2Oc3cc(Br)ccc3S(=O)(=O)N([C@@H](C)CO)C[C@@H]2C)c1,x,-25,14,0,x,4,x,x
O=C(NCCc1ccc(F)cc1)c1coc(=O)c(Br)c1,0,8,-463,13*,3,-188,30*,29*
CC(C)NC(=O)c1onc(CSc2ccccc2)c1C(=O)O,3,25,4,-1,12,-2,x,x
COCCOC(=O)c1[nH]c2c(c1C)C(=O)CC(c1cc(OC)c(OC)c(OC)c1)C2 (stereo unspecified),-4,15,7,-1,2,-3,x,x
CCOc1ccc2nc(N3CCOCC3)nc(C)c2c1,2,-118,i,21*,-20,-276,-21,-32
CC(C)Oc1ccc(S(=O)(=O)N2CCCCC2)cc1NC(=O)C1CSC2(C)CCC(=O)N12 (stereo unspecified),0,-25,-26,-1,8,-4,x,x
Cc1ccc(-c2csc3ncnc(N4CCN(S(=O)(=O)c5ccc(C#N)cc5)CC4)c23)cc1,x,-30,1,0,x,-2,x,x
CC(C)Cn1c(N)c(C(=O)COC(=O)c2ccc([N+](=O)[O-])o2)c(=O)n(C)c1=O,-2,13,-1,0,-25,2,x,x
Cc1cc(C)c2c(N)c(C(=O)Nc3nccs3)sc2n1,-1,-97,i,120*,-8,i,-3,-11
COc1ccc(-c2c(C)oc3c(CN4CCCC(C)C4)c(O)ccc3c2=O)cc1OC (stereo unspecified),x,4,-426,7,-5,-165,x,x
CCc1cc2c(CN3CCN(C)CC3)cc(=O)oc2cc1O,0,-13,i,78*,-5,i,68*,75*
Cc1ccc(S(=O)(=O)c2c(N)n(CCCO)c3nc4ccccc4nc23)cc1,3,4,i,14*,-4,i,-46,-48
COc1cc2cnncc2cc1OC,0,-12,-9,0,32,-3,x,x
CCCNC(=O)C1(C)CCCN(C(=O)COc2ccc(Cl)cc2Cl)C1 (stereo unspecified),x,-18,10,-1,x,6,x,x
CCOC(=O)Cc1c(C)nc2c(C#N)c[nH]n2c1=O,1,12,-18,-1,-5,-8,x,x
COc1ccc(S[C@]2(C(=O)N3CCN(c4ncccn4)CC3)CC(=O)N(C(=O)CCc3ccccc3)[C@@H]2c2ccc(OC)cc2)cc1,x,x,-4,0,x,0,x,x
CC1CCCC(C)N1C(=O)COC(=O)c1n[nH]c(=O)c2ccccc12 (stereo unspecified),-1,-29,0,0,8,0,x,x
COc1cc2c(cc1OC)C(C1C(=O)CC(C)CC1=O)N(C(=O)CCl)CC2 (stereo unspecified),1,-16,i,213*,-6,-222,9,9.7*
CCN(CC)C(=O)[C@H]1C[C@H](CC(=O)NC/C=C(\C)CCC=C(C)C)C(=O)N2CCc3c([nH]c4cc(-c5ccco5)ccc34)[C@]12C,x,-22,-213,19*,x,-81,4,12*
CNC(=O)C[C@H]1CC[C@H]2[C@@H](COc3ccc(NC(=O)Nc4ccccc4)cc3C(=O)N2C)O1,x,x,4,0,x,-5,x,x
CCn1c(COc2ccc(C)cc2)nnc1SCC(=O)c1ccc(-c2ccccc2)cc1,x,x,7,1,x,2,x,x
COc1ccc(S(=O)(=O)NC(=O)C2(C)CCN2C(=O)Cc2ccc(-c3ccccc3)cc2)cc1 (stereo unspecified),x,-17,-16,-2,x,-2,x,x
SMILES,NR2E3 ag-1,NR2E3 ag-2,ADAM10 inh,KLK7 zymogen act,JMJD2C inh,ADAM17 inh,KLK7 act conf,EDANS interfere
COCCCNC(=O)/C(C#N)=C/c1c(N2CCN(C)CC2)nc2ccccn2c1=O,0,-22,i,17*,-2,-331,10,12*
COc1ccc(CNS(=O)(=O)/C=C/c2cc(C)ccc2CNC(=O)OC(C)(C)C)cc1,x,x,4,0,x,4,x,x
Cc1ccc(S(=O)(=O)CCc2ccncc2)cc1,3,-5,-1,-1,-3,1,x,x
COCCCNC(=O)COc1cc2c(c3oc(=O)c(C)c(C)c13)CCC(C)(C)O2,-3,-35,i,18*,-23,i,-94,-74
CCOC(=O)CCc1c(C)c2ccc(OCC(=O)OC(C)C)cc2oc1=O,0,-9,i,3,-30,-119,x,x
COc1ccc(C2C3=C(CCCC3=O)N(CC(=O)O)C3=C2C(=O)CCC3)cc1Cl,5,4,i,27*,-2,i,26*,34*
CC(=O)Nc1cccc(NC(=O)CSc2ncc(C(=O)Nc3ccccc3)c(=O)n2C)c1,0,-18,-17,100*,0,-7,6,13*
CNc1cccc(-c2cccc(O)c2)n1,x,-76,-58,0,x,-14,x,x
COc1ccccc1-c1c(C)oc2cc(OC(=O)c3ccco3)ccc2c1=O,1,4,i,268*,0,-320,376*,359*
Cc1coc2c1c(C)cc1oc(=O)c(CC(=O)N[C@@H](C)C(=O)O)c(C)c12,x,-29,i,29*,4,-375,24*,27*
C=CCNC(=S)N/N=C(\C)c1ccc(OC)cc1,5,37,2,0,-1,1,x,x
O=C(CN1CCN(Cc2ccccc2)CC1)Nc1ccc(Cl)cc1,4,-22,11,0,-13,1,x,x
O=C(NCc1ccco1)Nc1ccc2nsnc2c1,2,-5,i,27*,-5,-238,26*,29*
CCOc1cc2c(cc1/C=C/C(=O)O)OC(C)C2 (stereo unspecified),1,-12,i,62*,4,i,72*,69*
CC(C)c1cc(C(F)(F)F)nc(NNc2nc(C(C)C)cc(C(F)(F)F)n2)n1,x,21,-18,0,x,1,x,x
COc1cccc(/C=N/NC(=O)CSc2nnc(C)n2-c2ccccc2)c1O,4,0,0,-1,-3,3,x,x
COc1cccc(OC)c1C(=O)Nc1nc2cc3c(cc2s1)OCO3,5,-15,-79,19*,1,-29,-13,-12
